Non-standard residues stand in square brackets, D forms with d. No end group written: not given here. *: point of attachment. Biotin = O=C1N[C@H]2[C@H](CS[C@H]2CCCCC(=O)*)N1; pY = N[C@@H](Cc1ccc(OP(=O)(O)O)cc1)C(=O)O; AHA = not defined here
How the values were obtained:
EGFR [1] = target: T1, EGFR (Homo sapiens, UniProt P00533); assay: HPLC and LC-MS/MS analysis of EGFR kinase reaction with Shc1 Y-Y peptide; type: biochemical; settings: no pY-pY peptides detected in HPLC analysis of EGFR reaction (Fig. 2c)
Grb2 = settings: doubly phosphorylated (Tyr239 and Tyr240) Shc1; cited from earlier work
EGFR [2] = target: T1, EGFR; assay: EGFR steady-state kinetics with Shc1 peptides; type: biochemical; settings: peptide primed at Tyr240 vs unmodified peptide
Procedure, shortened: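 Recombinant EGFR kinase domain (residues 696–1022) at 100nM was incubated with Shc1 Tyr239-region peptides carrying added C-terminal lysines (0–12mM) in 50mM Tris pH 7.5, 10mM MgCl₂, 10mM MnCl₂, 2mM DTT with 2μCi γ-³²P-ATP/reaction, 30 min at 30°. Reactions were spotted on P81 paper, washed with 75mM H₃PO₄ and scintillation-counted. Initial rates (<5% substrate consumed) were fitted to Michaelis–Menten by nonlinear least squares; three experiments, each in triplicate.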

Src = assay: HPLC and LC-MS/MS analysis of Src kinase reaction with Shc1 Y-Y peptide; type: biochemical; settings: 5μM Src, 500μM Shc1 peptide, 1mM ATP
Procedure, shortened: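 Recombinant Src (5μM final) was reacted with 500μM unmodified Shc1 peptide and 1mM ATP. Timed aliquots were EDTA-quenched, then run on C18 reversed-phase HPLC (0–30% acetonitrile/0.1% TFA over 30 min, 1.0 ml/min, A220), with peaks assigned from standards. The peak was analysed by nanoflow LC/MS/MS on an Orbitrap with CID and database search (FDR <1.5%, manual check). Site occupancy was taken from spectral counts per pTyr site.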

[3] = test system: Shc1 phosphorylated at Tyr239 and Tyr240 in MCF10A cells; assay: Immunoblot of dual Shc1 phosphorylation in MCF10A cells; type: cell-based; settings: dasatinib 250 or 500nM pretreatment 1 hour, then 1ng/mL EGF 3 min
Procedure, shortened: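 MCF10A cells (STR-authenticated, mycoplasma-free) were kept in HuMEC medium and held 16 h in growth-factor-free medium before pretreatment with test compound and EGF stimulation. Cells were lysed in RIPA buffer containing protease and phosphatase inhibitors. Lysates were separated by SDS-PAGE, transferred to nitrocellulose and immunoblotted with phospho-Shc and total Shc antibodies.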

For PDHQpYYNDAKKK [pY-Y], the “further phosphorylation by EGFR” value (EGFR [1]) was “not a substrate for further phosphorylation by EGFR”.
For “doubly phosphorylated Shc1: Shc1 doubly phosphorylated at Tyr239 and Tyr240, literature ref 31 ({Biotin-AHA}-DHQ[pY][pY]NDFPGKE; reading uncertain)”, the “increase in affinity for Grb2 vs phosphorylation at Tyr239 alone” value (Grb2) is given as 3 fold.
For PDHQYpYNDAKKK [Y-pY], the “decrease of Km by priming phosphorylation” value (EGFR [2]) was “approximately 4 fold”.
In the case of PDHQYYNDAKKK [Y-Y], the “product of Src phosphorylation by HPLC” value (Src) is reported as “mono-phosphorylated peptides were the predominant product”.
For `Cc1nc(Nc2ncc(C(=O)Nc3c(C)cccc3Cl)s2)cc(N2CCN(CCO)CC2)n1` [dasatinib, reference compound], the “inhibition of EGF-induced dual phosphorylation of Shc1” value [3] was “almost completely abolished”.

Reference: article PMC4824005 (Nature structural & molecular biology, 2015)
